SENP6 inh = SENP6 protease inhibition. Q9GZR1. Recombinant SENP6 catalytic domain, aminoluciferin luminescence. inhibition, % at 10 µM. 330,000 compounds, 1.8% hits. AID 2599;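 active means inhibition above about 50% at the single tested dose, limit read from the data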;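 further: plate controls were DMSO wells with enzyme for no effect and DMSO wells lacking enzyme for full effect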
Target sequence (Q9GZR1 628-1112 limits assumed): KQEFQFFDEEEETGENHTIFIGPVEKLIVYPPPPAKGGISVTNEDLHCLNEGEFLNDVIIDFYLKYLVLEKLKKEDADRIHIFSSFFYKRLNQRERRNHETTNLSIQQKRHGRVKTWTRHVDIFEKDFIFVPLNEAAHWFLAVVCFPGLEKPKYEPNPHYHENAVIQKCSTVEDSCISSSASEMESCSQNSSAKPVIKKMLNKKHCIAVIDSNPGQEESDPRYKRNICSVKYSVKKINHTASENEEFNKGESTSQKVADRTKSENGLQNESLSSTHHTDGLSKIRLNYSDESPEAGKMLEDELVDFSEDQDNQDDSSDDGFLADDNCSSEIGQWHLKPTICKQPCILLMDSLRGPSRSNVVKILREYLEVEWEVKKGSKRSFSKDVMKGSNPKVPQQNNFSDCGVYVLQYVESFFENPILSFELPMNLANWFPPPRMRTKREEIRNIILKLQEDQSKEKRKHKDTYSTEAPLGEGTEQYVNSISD
Apaf1 inhib = blocks human Apaf-1 apoptosome activity. O14727. reconstituted apoptosome caspase-3 activity, DEVD-Rh110 fluorescence. inhibition, % at 20 µM. 330,000 compounds, 0.71% hits; active means inhibition of at least 40% at 20 µM;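 further: plate controls were DMSO wells for no effect and DEVD-CHO caspase inhibitor wells for full effect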
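detection = Rh110 fluorescence intensity | test system = biochemical Apaf-1 apoptosome reconstitution | also added = cytochrome c and DEVD-Rh110 substrate | schedule = 30 min plus 50 min, RT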
SENP8 block-1 = blocks human SENP8 cleavage of Nedd8 substrate | Q96LD8 | recombinant SENP8, Nedd8 substrate fluorescence | inhibition, % at 20 µM | 360,000 compounds, 0.64% hits; in the data active means inhibition mostly above about 40%, no sharp cut-off; inactive means mostly below about 27%
SENP7 block = SENP7 protease inhibition | recombinant SENP7, Z-RLRGG-aminoluciferin luminescence, 40 min | AID 434973 | 330,000 compounds, 1.5% hits | inhibition, % at 5 µM;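 active means inhibition above about 50% at the single test dose, limit read from the data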;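 further: plate controls were DMSO with enzyme for no effect and no enzyme buffer wells for full effect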
SENP8 block-2 = inhibitors of human SENP8 protease. Q96LD8. purified SENP8, Z-RLRGG-aminoluciferin cleavage, luminescence. inhibition, % at 10 µM. 330,000 compounds, 1.2% hits. AID 2540; in the data active means inhibition above about 50%
SENP1 FRET inh = inhibitors of human SENP1 SUMO protease catalytic domain; Q9P0U3; recombinant SENP1 catalytic domain, CyPet-SUMO1-YPet FRET cleavage; inhibition, % at 10 µM; 360,000 compounds, 0.21% hits; AID 624204;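 active means inhibition at least 30% at 10 µM, raw YFP signal under a set limit, fluorescence ratio 0.5 to 1.5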;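 further: 0% = enzyme with DMSO and 100% = no enzyme wells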
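Controls: no-enzyme wells low, DMSO-plus-enzyme wells high control. Test system: human recombinant His6-tagged SENP1 catalytic domain enzyme. Reagent: SFCypet-SUMO1-SFYpet FRET protein substrate, 25 nM final. Doses: one dose per compound, 10 µM, 0.5% DMSO. Detection: FRET, CFP and YFP emission. Timing: 50 min reaction at room temperature.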
Numbers without * were called inactive; i = inactive; x = not tested or not shown. Shown are actives, neighbours in structure and some others; about 2.9% of the full set was active somewhere.

SMILES	SENP6 inh	Apaf1 inhib	SENP8 block-1	SENP7 block	SENP8 block-2	SENP1 FRET inh
CC(C)c1ccc(CN(C)C(=O)c2ccc(S(=O)(=O)NCc3ccco3)cc2)cc1	6.1	13.7	13.2	-5.0	8.4	-1.0
COc1ccc(/C=C2\SC(=O)NC2=S)cc1OC	19.5	2.1	24.1	8.3	1.1	31.5*
CCCCCCSc1ccc(-c2nc3cc(C)ccn3c2NC2CCCCC2)cc1	1.8	46.6*	i	1.6	-6.4	-18.3
O=C(C[C@H]1CC[C@H]2[C@@H](COC[C@@H](O)CN2Cc2cc(F)ccc2F)O1)NCc1ccc(Cl)cc1	x	x	25.1	x	x	3.7
O=C(O)c1ccc(Nc2nc3c(s2)CCCC3)cc1	98.9*	0.5	-87.6	100.0*	96.2*	-1.1
COc1ccc(-c2coc3cc(OC)cc(O)c3c2=O)cc1	30.1	0.2	15.5	62.6*	-10.5	4.4
COc1ccc(NC(=O)C(c2ccc(C(F)(F)F)cc2)n2c(=O)c(-c3cc4ccccc4[nH]3)nc3ccccc32)cc1 (centres undefined)	x	x	-399.2	x	x	-17.7
Cc1cc(O)c(/C=N/Nc2ccc(Cl)cc2)c(=O)o1	85.1*	10.7	-100.8	55.5*	80.4*	-9.6
COc1ccc(O[C@H]2C=C[C@@H](c3ccccc3)O[C@@H]2COC(=O)CC/C(C)=N/OC[C@@H](O)COCc2ccco2)cc1	-9.0	13.4	x	0.0	-8.7	x
Cc1ccc(N2CCN(C(C(=O)Nc3c(C)cccc3C)c3cccc(F)c3)CC2)cc1 (centres undefined)	x	x	15.1	x	x	2.8
O=C1c2cccc(Cl)c2C(=O)c2c1cccc2N1CCCC1	28.6	32.1	73.5*	8.4	27.0	1.5
OCc1cccc(-c2csc(C(O)(c3ccccc3)C(F)(F)F)n2)c1 (centres undefined)	x	x	11.4	x	x	1.7
O=C1NN(c2ccccc2)C(=O)/C1=C\c1cccc(OC(=O)c2cccs2)c1	11.9	28.4	43.6*	4.8	28.9	-8.3
O=C(O)c1ccccc1-c1ccccc1C(=O)Nc1nc2ccccc2s1	-12.8	12.3	4.1	-6.2	-1.8	0.9
C1CCN(CCC2CCCCN2)CC1 (centres undefined)	x	x	-3.7	x	x	-6.7
COc1cccc(/C=N/Nc2ncccc2[N+](=O)[O-])c1OC	98.5*	-22.6	36.7	98.3*	95.1*	0.8
CCOC(=O)Nc1ccc(N2CCOCC2)c(S(=O)(=O)Nc2ccc(Cl)cc2)c1	-1.5	5.9	11.3	0.7	12.0	-1.1
CC1(O)c2ccccc2C(=O)N1CCc1ccccc1F (centres undefined)	3.7	14.1	53.2*	10.2	-3.9	0.0
CC(=O)Nc1ccc(NC(=S)NC(=O)c2oc3ccccc3c2C)cc1	12.9	-0.3	15.5	4.1	8.0	2.4
COc1ccc(C(C)=O)cc1Cn1c(C)c(C(=O)NCc2cccc(C)c2)sc1=O	x	x	-0.2	x	x	2.7
Cc1ccc(F)c(S(=O)(=O)NC(=O)C2(C)CCN2C(=O)c2ccccc2)c1 (centres undefined)	x	x	15.8	x	x	-0.4
C/C(=N\Nc1cccc2cccnc12)c1ccccn1	72.2*	11.5	-24.6	92.4*	88.9*	-6.9
CN(CC(=O)Nc1cccc(S(=O)(=O)N2CCCC2)c1)Cc1ccccc1	2.5	0.8	-2.2	-1.5	-0.2	0.4
COc1ccc(/C=C/c2nc(-c3ccccc3O)n(-c3ccccc3)n2)cc1	-7.3	5.5	-28.4	8.9	-6.0	0.6
c1cc2c(cc1Nc1nc(-c3ccc4c(c3)OCO4)cs1)OCCO2	-6.4	2.5	-207.6	11.4	-6.3	-26.4
O=C(CN1CCOCC1)N1CCOCC1	x	x	3.4	x	x	1.8
O=[N+]([O-])c1ccc2nc(-c3ccc(Cl)cc3)n(OCc3ccccc3)c2c1	74.5*	13.9	-1.5	59.8*	16.3	0.9

Source: PubChem BioAssay
